Values belong to the compound of their own block, whether it stands above or below them. Calls of active or inactive are those of the source. No cut-off for these calls is given here.
Key:
[1] = Therapeutic index, ratio of LD50 for ICR mouse assessed as acute mortality to ED50 for protection against chloroform-induced ventricular fibrillation in ICR mouse; assay type: organism-based, Cardiac ventricle; settings: in vivo, read-out: Ratio LD50/ED50
Procedure, shortened: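 Male ICR mice, 28-35 days old, dosed ip. For ED50, 8 mice per dose went into a chloroform jar 10 min after dosing and were kept there until breathing stopped; mice with no intermittent or continuous ventricular fibrillation counted as protected. ED50 was derived by Litchfield-Wilcoxon. LD50 came from acute mortality in 10 mice per dose. Index reported as LD50/ED50.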

[2] = tested on: Canis familiaris; assay: Antiarrhythmic activity in aconitine-induced mongrel dog arrhythmic model assessed as mean arterial blood pressure measured at end of infusion at 59 +/- 25 mg/kg, iv (reference value: 70 +/- 8 mmHg); assay type: functional, Canis lupus familiaris, Artery
[3] = Antiarrhythmic activity in mongrel dog Purkinje fiber assessed as spontaneous intrinsic rate at 20 ug/ml by Single Cell Potentials/electrophysiological technique (reference value: 22 +/- 5 BPM); assay type: functional, Canis lupus familiaris
[4] = tested on: Canis familiaris; assay: Antiarrhythmic activity in aconitine-induced mongrel dog arrhythmic model assessed as atrial rate at 59 +/- 25 mg/kg, iv after 16 +/- 10 mins from end of infusion; assay type: functional, Canis lupus familiaris, Heart
[5] = Antiarrhythmic activity in mongrel dog Purkinje fiber assessed as rate of phase 0 depolarization (dV/dt) at 20 ug/ml by Single Cell Potentials/electrophysiological technique (reference value: 478 +/- 67 V/s); assay type: functional, Canis lupus familiaris
[6] = Antiarrhythmic activity in mongrel dog Purkinje fiber assessed as action potential at 5 ug/ml (reference value: 127 +/- 2 mV) by Single Cell Potentials/electrophysiological technique; assay type: functional, Canis lupus familiaris
[7] = tested on: Plasma; assay: Drug metabolism in mongrel dog assessed as p-hydroxy-N-(2-diethylaminoethyl)benzamide level in plasma; assay type: ADME, cell-free, Canis lupus familiaris
Procedure, shortened: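 Dog plasma sampled when infusion ended. Extracted with NaCl and internal standard and run on TLC (benzene/28% ammonia/acetone/dioxane 5:8:80:5). Quantified by reflectance densitometry, 260-nm illumination, as fluorescence quenching. Peak areas read against standard curves, linear over 0.1-0.8 µg per plate.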

[8] = tested on: Canis familiaris; assay: Antiarrhythmic activity in aconitine-induced mongrel dog arrhythmic model assessed as decrease in ventricular rate at 59 +/- 25 mg/kg, iv after 16 +/- 10 mins from end of infusion (reference value: 205 +/- 65 BPM); assay type: functional, Canis lupus familiaris, Heart
[9] = Toxicity in ip dosed ICR mouse assessed as acute mortality; assay type: organism-based; settings: in vivo
Procedure, shortened: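 Male ICR mice, 28-35 days old (av wt 26 g), in groups of ten per dose level, given drug ip. Deaths recorded at 10, 15, 30, 60, 120 and 210 min after injection to set acute mortality.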

[10] = Antiarrhythmic activity in mongrel dog Purkinje fiber assessed as maximum diastolic potential at 5 ug/ml (reference value: -93 +/- 2 mV) by Single Cell Potentials/electrophysiological technique; assay type: functional, Canis lupus familiaris
[11] = Antiarrhythmic activity in mongrel dog Purkinje fiber assessed as 50% repolarization time at 5 ug/ml by Single Cell Potentials/electrophysiological technique (reference value: 200 +/- 6 ms); assay type: functional, Canis lupus familiaris
[12] = tested on: Canis familiaris; assay: Antiarrhythmic activity in aconitine-induced mongrel dog arrhythmic model assessed as decrease in ventricular rate measured at end of infusion at 59 +/- 25 mg/kg, iv (reference value: 205 +/- 65 BPM); assay type: functional, Canis lupus familiaris, Heart
[13] = Antiarrhythmic activity in mongrel dog Purkinje fiber assessed as 90% repolarization time at 5 ug/ml by Single Cell Potentials/electrophysiological technique (reference value: 282 +/- 8 ms); assay type: functional, Canis lupus familiaris
[14] = Antiarrhythmic activity in mongrel dog Purkinje fiber assessed as spontaneous intrinsic rate at 5 ug/ml by Single Cell Potentials/electrophysiological technique (reference value: 19 +/- 4 BPM); assay type: functional, Canis lupus familiaris
[15] = Antiarrhythmic activity in mongrel dog Purkinje fiber assessed as 50% repolarization time at 20 ug/ml by Single Cell Potentials/electrophysiological technique (reference value: 236 +/- 9 ms); assay type: functional, Canis lupus familiaris
[16] = Antiarrhythmic activity in mongrel dog Purkinje fiber assessed as action potential at 20 ug/ml (reference value: 128 +/- 3 mV) by Single Cell Potentials/electrophysiological technique; assay type: functional, Canis lupus familiaris
[17] = tested on: Plasma; assay: Plasma concentration in mongrel dog at 59 +/- 25 mg/kg, iv; assay type: ADME, organism-based, Canis lupus familiaris; design: route intravenous; settings: in vivo
Procedure, shortened: (§1)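 Plasma withdrawn from each aconitine-treated dog when iv infusion was discontinued; drug measured by TLC densitometry.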

[18] = Antiarrhythmic activity in mongrel dog Purkinje fiber assessed as rate of phase 0 depolarization (dV/dt) at 5 ug/ml by Single Cell Potentials/electrophysiological technique (reference value: 439 +/- 47 V/s); assay type: functional, Canis lupus familiaris
[19] = Antiarrhythmic activity in mongrel dog Purkinje fiber assessed as 90% repolarization time at 20 ug/ml by Single Cell Potentials/electrophysiological technique (reference value: 302 +/- 12 ms); assay type: functional, Canis lupus familiaris
[20] = tested on: Canis familiaris; assay: Antiarrhythmic activity in aconitine-induced mongrel dog arrhythmic model assessed as atrial rate measured at end of infusion at 59 +/- 25 mg/kg, iv; assay type: functional, Canis lupus familiaris, Heart
[21] = Antiarrhythmic activity in mongrel dog Purkinje fiber assessed as maximum diastolic potential at 20 ug/ml (reference value: -93 +/- 2 mV) by Single Cell Potentials/electrophysiological technique; assay type: functional, Canis lupus familiaris
[22] = tested on: Mus musculus; assay: Antiarrhythmic activity in ip dosed ICR mouse assessed as protection against chloroform-induced ventricular fibrillation; assay type: functional; settings: Heart
Procedure, shortened: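 Male ICR mice, 28-35 days, mean 25 g, given drug ip, then after 10 min exposed to chloroform in a jar until breathing stopped. Protection meant no intermittent or continuous ventricular fibrillation at any point. Eight mice per dosage interval.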

[23] = tested on: Mus musculus; assay: Antiarrhythmic activity in ICR mouse assessed as protection against chloroform-induced ventricular fibrillation at 233 to 240 mg/kg, ip; assay type: functional, Heart
Procedure, shortened: (§2)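 ICR male mice, 28-35 days old, average weight 25 g, dosed ip. After 10 min they were placed in a chloroform jar and anesthetized. A mouse counted as protected if no intermittent or continuous ventricular fibrillation appeared before breathing ceased. Definite fibrillation counted as unprotected even if it later changed rhythm. Eight mice per dose.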

[24] = tested on: Mus musculus; assay: Antiarrhythmic activity in ICR mouse assessed as protection against chloroform-induced ventricular fibrillation at 100 mg/kg, ip; assay type: functional, organism-based; design: dose 100 mg/kg; settings: Heart; procedure, shortened: as §2
[25] = Antiarrhythmic activity in mongrel dog Purkinje fiber assessed as spontaneous intrinsic rate at 10 ug/ml by Single Cell Potentials/electrophysiological technique (reference value: 33 +/- 5 BPM); assay type: functional, Canis lupus familiaris
[26] = tested on: Canis familiaris; assay: Antiarrhythmic activity in aconitine-induced mongrel dog arrhythmic model assessed as decrease in ventricular rate rate at 48 +/- 38 mg/kg, iv after 17 +/- 16 mins from end of infusion (reference value: 205 +/- 65 BPM); assay type: functional, Canis lupus familiaris, Heart
[27] = Antiarrhythmic activity in mongrel dog Purkinje fiber assessed as spontaneous intrinsic rate at 20 ug/ml by Single Cell Potentials/electrophysiological technique (reference value: 35 +/- 7 BPM); assay type: functional, Canis lupus familiaris
[28] = tested on: Canis familiaris; assay: Antiarrhythmic activity in aconitine-induced mongrel dog arrhythmic model assessed as atrial rate at 48 +/- 38 mg/kg, iv after 17 +/- 16 mins from end of infusion; assay type: functional, Canis lupus familiaris, Heart
[29] = Antiarrhythmic activity in mongrel dog Purkinje fiber assessed as 50% repolarization time at 20 ug/ml by Single Cell Potentials/electrophysiological technique (reference value: 223 +/- 11 ms); assay type: functional, Canis lupus familiaris
[30] = Antiarrhythmic activity in mongrel dog Purkinje fiber assessed as 90% repolarization time at 10 ug/ml by Single Cell Potentials/electrophysiological technique (reference value: 274 +/- 30 ms); assay type: functional, Canis lupus familiaris
[31] = tested on: Canis familiaris; assay: Antiarrhythmic activity in aconitine-induced mongrel dog arrhythmic model assessed as atrial rate measured at end of infusion at 48 +/- 38 mg/kg, iv; assay type: functional, Canis lupus familiaris, Heart
[32] = Antiarrhythmic activity in mongrel dog Purkinje fiber assessed as 50% repolarization time at 10 ug/ml by Single Cell Potentials/electrophysiological technique (reference value: 244 +/- 15 ms); assay type: functional, Canis lupus familiaris
[33] = Antiarrhythmic activity in mongrel dog Purkinje fiber assessed as rate of phase 0 depolarization (dV/dt) at 20 ug/ml by Single Cell Potentials/electrophysiological technique (reference value: 474 +/- 57 V/s); assay type: functional, Canis lupus familiaris
[34] = tested on: Canis familiaris; assay: Antiarrhythmic activity in aconitine-induced mongrel dog arrhythmic model assessed as decrease in ventricular rate rate measured at end of infusion at 48 +/- 38 mg/kg, iv (reference value: 205 +/- 65 BPM); assay type: functional, Canis lupus familiaris, Heart
[35] = Antiarrhythmic activity in mongrel dog Purkinje fiber assessed as rate of phase 0 depolarization (dV/dt) at 10 ug/ml by Single Cell Potentials/electrophysiological technique (reference value: 491 +/- 40 V/s); assay type: functional, Canis lupus familiaris
[36] = Antiarrhythmic activity in mongrel dog Purkinje fiber assessed as 90% repolarization time at 20 ug/ml by Single Cell Potentials/electrophysiological technique (reference value: 284 +/- 12 ms); assay type: functional, Canis lupus familiaris
[37] = tested on: Plasma; assay: Plasma concentration in mongrel dog at 48 +/- 38 mg/kg, iv; assay type: ADME, organism-based, Canis lupus familiaris; design: route intravenous; settings: in vivo; procedure, shortened: as §1
[38] = tested on: Canis familiaris; assay: Antiarrhythmic activity in aconitine-induced mongrel dog arrhythmic model assessed as mean arterial blood pressure measured at end of infusion at 48 +/- 38 mg/kg, iv (reference value: 70 +/- 8 mmHg); assay type: functional, Canis lupus familiaris, Artery
[39] = tested on: Plasma; assay: Drug metabolism in mongrel dog assessed as ester of p-acetoxy-N-(2-diethylaminoethyl)benzamide level in plasma; assay type: ADME, cell-free, Canis lupus familiaris
Procedure, shortened: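 Dog plasma taken at end of infusion was extracted as for the phenol but without internal standard. Spotted on silica gel F254 TLC, developed with acetone-methanol (1:1), and quantified by densitometry.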

[40] = tested on: Canis familiaris; assay: Antiarrhythmic activity in aconitine-induced mongrel dog arrhythmic model assessed as decrease in ventricular rate rate at 50 +/- 24 mg/kg, iv after 20 +/- 3 mins from end of infusion (reference value: 205 +/- 65 BPM); assay type: functional, Canis lupus familiaris, Heart
[41] = tested on: Canis familiaris; assay: Antiarrhythmic activity in aconitine-induced mongrel dog arrhythmic model assessed as atrial rate measured at end of infusion at 50 +/- 24 mg/kg, iv; assay type: functional, Canis lupus familiaris, Heart
[42] = tested on: Canis familiaris; assay: Antiarrhythmic activity in aconitine-induced mongrel dog arrhythmic model assessed as decrease in ventricular rate rate measured at end of infusion at 50 +/- 24 mg/kg, iv (reference value: 205 +/- 65 BPM); assay type: functional, Canis lupus familiaris, Heart
[43] = tested on: Canis familiaris; assay: Antiarrhythmic activity in aconitine-induced mongrel dog arrhythmic model assessed as atrial rate at 50 +/- 24 mg/kg, iv after 20 +/- 3 mins from end of infusion; assay type: functional, Canis lupus familiaris, Heart
[44] = Stability in human plasma assessed as hydrolysis at 20 ug/ml after 5 mins at room temperature; assay type: ADME, cell-free; settings: read-out: Drug degradation
Procedure, shortened: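 Ester at 20 µg/ml held in fresh human plasma for 5 min at room temperature. Comparison conditions: plasma plus 10^-5 M physostigmine, and saline. Standards extracted and measured by TLC densitometry.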

[45] = tested on: Canis familiaris; assay: Antiarrhythmic activity in aconitine-induced mongrel dog arrhythmic model assessed as mean arterial blood pressure measured at end of infusion at 50 +/- 24 mg/kg, iv (reference value: 70 +/- 8 mmHg); assay type: functional, Canis lupus familiaris, Artery
[46] = tested on: Plasma; assay: Plasma concentration in mongrel dog at 50 +/- 24 mg/kg, iv; assay type: ADME, organism-based, Canis lupus familiaris; design: route intravenous; settings: in vivo; procedure, shortened: as §1

Structure (SMILES): CCN(CC)CCNC(=O)c1ccc(O)cc1.Cl
selectivity ratio [1]: 2.1
Activity [2]: 64 mmHg
Activity [3]: 16 bpm
Activity [4]: 278 bpm
Activity [5]: 423 V/s
Activity [6]: 127 mV
Drug metabolism [7]: 97 µg/mL
Activity [8]: 160 bpm
LD50 [9]: 335 mg/kg
Activity [10]: -95 mV
Time [11]: 250 ms
Activity [12]: 197 bpm
Time [13]: 344 ms
Activity [14]: 20 bpm
Time [15]: 280 ms
Activity [16]: 126 mV
Cp [17]: 137 µg/mL
Activity [18]: 396 V/s
Time [19]: 381 ms
Activity [20]: 210 bpm
Activity [21]: -94 mV
ED50 [22]: 157 mg/kg

Structure (SMILES): CCN(CC)CCNC(=O)c1ccc(NC(C)=O)cc1.Cl [ACECAINIDE HYDROCHLORIDE]
ED50 [22]: 110 mg/kg

Structure (SMILES): CCN(CC)CCNC(=O)c1ccc([N+](=O)[O-])cc1.Cl
Activity ([23]; dose mg/kg 233-240, route intraperitoneal): 38%

Structure (SMILES): CCN(CC)CCNC(=O)c1ccccc1
Activity ([23]; Heart): inactive
Activity [24]: inactive

Structure (SMILES): CCN(CC)CCNC(=O)c1ccc(N)cc1.Cl [PROCAINAMIDE HYDROCHLORIDE]
selectivity ratio [1]: 1.8
Activity [25]: 24 bpm
Activity [26]: 215 bpm
Activity [27]: 23 bpm
Activity [28]: 283 bpm
Time [29]: 239 ms
Time [30]: 334 ms
LD50 [9]: 255 mg/kg
Activity [31]: 225 bpm
Time [32]: 265 ms
Activity [33]: 411 V/s
Activity [34]: 203 bpm
Activity [35]: 421 V/s
Time [36]: 316 ms
Cp [37]: 118 µg/mL
Activity [38]: 68 mmHg
ED50 [22]: 137 mg/kg

metabolised at 5 min, 20 ug/ml [44]: 60%
Cp [46]: < 0.5 µg/mL
Structure (SMILES): CCN(CC)CCNC(=O)c1ccc(OC(C)=O)cc1.Cl
Drug metabolism [39]: < 0.5 µg/mL
Activity [40]: 183 bpm
Activity [41]: 173 bpm
Activity [42]: 173 bpm
Activity [43]: 373 bpm
Activity [45]: 70 mmHg
